ChEMBL document CHEMBL4665767, “Synthesis and biological evaluation of semi-synthetic albocycline analogs” (2020)
Converted amounts (≈) assume the structure as drawn. The source made the active and inactive calls. The rule behind the calls is not given here.

Assays:
Staphylococcus aureus [1] = experiment: Antibacterial activity against methicillin sensitive Staphylococcus aureus UAMS1; type: functional
In short: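 Broth microdilution in Mueller Hinton broth; DMSO stocks (12.8 mg/mL) serially diluted, 2 µL added per well, giving up to 256 µg/mL. Inoculum grown at 37 °C, 200 rpm to OD600 0.18, diluted to final 3x10^5 cells/mL, count confirmed by plating. Technical duplicate; 16-24 h at 37 °C; MIC = lowest concentration with visual growth inhibition.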

Staphylococcus aureus [2] = experiment: Potency index, ratio of albocycline MIC to test compound MIC for methicillin resistant Staphylococcus aureus USA300; type: functional
Staphylococcus aureus [3] = experiment: Antibacterial activity against methicillin resistant Staphylococcus aureus USA300; type: functional
In short: (§1)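 Broth microdilution MIC in Mueller Hinton broth. Stocks 12.8 mg/mL in DMSO, serially diluted twofold, 2 µL added per well (top final 256 µg/mL). Inoculum grown at 37 °C, 200 rpm to OD600 0.18, then diluted to 3x10^5 cells/mL final, checked by plate count. Incubated 16-24 h at 37 °C, technical duplicates. MIC read as lowest concentration with visible growth inhibition.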

Escherichia coli = experiment: Antibacterial activity against Escherichia coli; type: functional, organism-based
Acinetobacter baumannii = experiment: Antibacterial activity against Acinetobacter baumannii; type: functional, organism-based
Pseudomonas aeruginosa = experiment: Antibacterial activity against Pseudomonas aeruginosa; type: functional, organism-based
In short: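 Twofold serial dilutions in 96-well microtiter plates from a 10 mg/mL DMSO starting concentration; DMSO solvent control, kanamycin positive control. Wells inoculated with 1:100 dilution of overnight cultures (P. aeruginosa strain PA10). Incubated 37 °C for 24 h; MIC scored as lowest well showing growth inhibition.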

Staphylococcus aureus [4] = experiment: Antibacterial activity against methicillin resistant Staphylococcus aureus; type: functional; in short: as §1
Staphylococcus aureus [5] = experiment: Antibacterial activity against vancomycin-resistant Staphylococcus aureus; type: functional; in short: as §1
Staphylococcus aureus [6] = experiment: Antibacterial activity against vancomycin-intermediate Staphylococcus aureus; type: functional; in short: as §1

Row | Compound | MIC (Staphylococcus aureus [1]) | MIC (Staphylococcus aureus [3]) | also measured
1 | COC/C1=C\CC[C@H](C)[C@@H](C)OC(=O)/C=C/[C@](C)(O)/C=C/[C@@H]1OC | 128 µg/mL (≈ 378 µM) | – | –
2 | CO[C@H]1/C=C/[C@@](C)(O)/C=C/C(=O)O[C@H](C)[C@@H](C)CC/C=C/1C=O | 32 µg/mL (≈ 99.3 µM) | – | –
3 | CO[C@H]1/C=C/[C@@](C)(OC(=O)c2ccc(F)cc2)/C=C/C(=O)O[C@H](C)[C@@H](C)CC/C=C/1C | 1 µg/mL (≈ 2.32 µM) | 1 µg/mL (≈ 2.32 µM) | Ratio (Staphylococcus aureus [2]): 2
4 | C#CCO[C@@]1(C)/C=C/C(=O)O[C@H](C)[C@@H](C)CC/C=C(\C)[C@@H](OC)/C=C/1 | > 256 µg/mL | – | –
5 | CO[C@H]1/C=C/[C@@](C)(O)/C=C/C(=O)O[C@H](C)[C@@H](C)CC/C=C/1COP(=O)(Oc1ccccc1)Oc1ccccc1 | > 256 µg/mL | > 256 µg/mL | –
6 | CO[C@H]1/C=C/[C@@](C)(O)C(SCCN)CC(=O)O[C@H](C)[C@@H](C)CC/C=C/1C (mixture of isomers) | 128 µg/mL | 256 µg/mL | Activity (Escherichia coli): inactive; Activity (Acinetobacter baumannii): inactive; Activity (Pseudomonas aeruginosa): inactive
7 | CO[C@H]1/C=C/[C@@](C)(O)/C=C/C(=O)O[C@H](C)[C@@H](C)CC/C=C/1C | 2 µg/mL (≈ 6.48 µM) | 2 µg/mL (≈ 6.48 µM) | MIC (Staphylococcus aureus [4]): 0.5 µg/mL (≈ 1.62 µM); MIC (Staphylococcus aureus [5]): 0.5 µg/mL (≈ 1.62 µM); MIC (Staphylococcus aureus [6]): 0.5 µg/mL (≈ 1.62 µM)
8 | C/C1=C\CC[C@H](C)[C@@H](C)OC(=O)/C=C/[C@](C)(O)/C=C/[C@@H]1O | 8 µg/mL (≈ 27.2 µM) | 4 µg/mL (≈ 13.6 µM) | –
9 | CO[C@H]1/C=C/[C@@](C)(O)/C=C/C(=O)O[C@H](C)[C@@H](C)CC/C=C/1CO | 32 µg/mL (≈ 98.6 µM) | – | –
